STAT1 act = STAT1 signaling activation; NIH 3T3 STAT1-luciferase reporter, IFN-gamma, luminescence; 100% = IFN-gamma alone, no compound; activation (% of control), % at 5.5 µM; actives 2.6% (n = 200,000);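 active = activation above the screen-wide mean activation plus 3 SD, cut at about 130% in these data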;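 also: raw ratio to IFN-gamma control signal so 100% means no change and 0% no light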
NF-kB neuron act = NF-kB expression increase, human neuronal cells. NF-kB reporter expression; active compounds read high. fold change at 12.5 µM. actives 1.6% (n = 190,000). AID 1239; in the data active = fold change above about 3.3
FLuc inhib CS = Photinus pyralis luciferase inhibition counter-screen; P08659; ATPLite firefly luciferase biochemical luminescence, 10 min; inhibition, % at 10 µM; actives 1.5% (n = 200,000);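 active = inhibition above about 50% when tested at 10 µM, limit read from the data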
Target sequence (P08659 whole entry, looked up): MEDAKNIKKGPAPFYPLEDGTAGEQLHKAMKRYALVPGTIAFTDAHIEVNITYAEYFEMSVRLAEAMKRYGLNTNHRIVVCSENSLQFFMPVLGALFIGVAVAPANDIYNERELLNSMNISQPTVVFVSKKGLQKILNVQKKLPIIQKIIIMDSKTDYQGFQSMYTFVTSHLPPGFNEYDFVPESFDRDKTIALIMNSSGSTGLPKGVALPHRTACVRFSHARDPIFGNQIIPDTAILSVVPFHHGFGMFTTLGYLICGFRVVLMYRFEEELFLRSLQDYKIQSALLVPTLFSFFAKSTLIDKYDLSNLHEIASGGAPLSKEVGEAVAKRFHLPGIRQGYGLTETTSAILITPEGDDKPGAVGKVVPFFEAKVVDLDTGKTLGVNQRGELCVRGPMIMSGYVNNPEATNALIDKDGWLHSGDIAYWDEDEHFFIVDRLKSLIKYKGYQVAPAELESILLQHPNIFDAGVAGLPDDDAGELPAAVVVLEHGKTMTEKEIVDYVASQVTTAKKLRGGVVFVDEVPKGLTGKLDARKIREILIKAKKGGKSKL
APP 5'UTR act = activates APP 5'UTR luciferase reporter; AID 1276; activation, % at 2 µM; SH-SY5Y APP 5'UTR luciferase reporter, luminescence; zero percent = DMSO vehicle wells; actives 1% (n = 190,000);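 active = activation above a set limit, based on mean plus 3 SD of controls, cut at about 140% in these data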
FLuc act counter = firefly luciferase counter-screen for stimulation assays. activation factor at 10 µM. ATPlite luciferase biochemical, luminescence, 10 min; 0 = ATP-free wells, 1 = DMSO control. 200,000 tested, under 10 active;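 active = luciferase activation factor, scaled between plate controls, of at least 2 with compound at 10 µM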
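System: cell-free luciferase reagent; medium: PBS as buffer for the ATP substrate; doses: test compounds dosed from 2 mM stocks in 100% DMSO; incubation: 10 min, room temperature; measured by: luminescence from luciferase reaction; read-out: luciferase activation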
Pf gametocyte = inhibitors of late stage P. falciparum gametocyte viability | inhibition, % at 10.9 µM | AID 743093 | actives 0.065% (n = 150,000) | P. falciparum stage V gametocytes, ATP luminescence, 24 h;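 active = inhibition above the mean plus 3 SD of compounds within the control limits, set per campaign, cut at about 38% in these data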;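 also: 0% = DMSO wells and 100% = medium only without gametocytes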
Active calls of the source: *; · = not tested or not shown. Compounds with a hit are over-represented: about 3.5% of the library has one in this group of screens.

SMILES	STAT1 act	NF-kB neuron act	FLuc inhib CS	APP 5'UTR act	FLuc act counter	Pf gametocyte
Cc1ccc(C2=N/C(=C\c3coc4ccccc4c3=O)C(=O)O2)cc1	·	·	·	·	·	-33
S=C(c1ccc(-c2cccc(Cl)c2)o1)N1CCCCC1	147*	1.5	54*	180*	0.5	20
CCC(C)Sc1ccc([C@H]2N[C@@](C)(C(=O)OC)[C@H]3C(=O)N(C)C(=O)[C@@H]23)cc1 (some centres undefined)	·	·	·	·	·	11
COc1cccc(C(=O)Nc2ccccc2F)c1	132*	1.9	11	19	0.9	·
Cc1ccc(-n2ncc3c(SCc4ccccn4)ncnc32)c(C)c1	137*	2.4	2	2	1	-11
CCOC(=O)C(Cc1ccc(Cl)cc1Cl)c1ccno1 (centres undefined)	91	1.1	-5	7	1.1	11
CC(C)c1cc(C(=O)NCc2ccco2)no1	110	1.2	4	-4	1	·
O=C(Nc1ccc(-c2nc3ccccc3[nH]2)cc1)c1ccco1	141*	2.6	58*	169*	0.4	·
O=c1c(C=NCc2cccnc2)c(C(F)(F)F)[nH]n1-c1nc2ccccc2s1	64	1.5	74*	95	0.3	11
C/C(=N\OC(=O)c1ccc(Br)cc1)c1ccccn1	105	1.5	80*	2	0.2	6
CCOC(=O)Cn1cnc2c(cnn2-c2ccc(Cl)cc2)c1=O	106	1.6	0	-5	1	·
Cc1ccc(Nc2n[nH]c(C)c2[N+](=O)[O-])c(C)c1	107	5.3*	0	27	1	16
Cn1c(Cl)cnc1C1CC(=O)c2cc(Cl)ccc2O1 (centres undefined)	103	4.7*	0	-27	1	·
Cc1ccc(C)c(N2CCN(C(=O)C3CCN(S(=O)(=O)c4cccc5nsnc45)CC3)CC2)c1	90	0.43	-4	-7	1	·
CCS(=O)(=O)N1Cc2ccccc2CC1C(=O)Nc1nc(C)cs1 (centres undefined)	134*	1.1	17	104	0.8	8
COc1cccc(NC(=O)CSc2nnc(-c3ccc(C)cc3)o2)c1	101	2.4	-5	217*	1.1	·
Cc1ccnc(NC(=O)/C=C/c2ccccc2[N+](=O)[O-])c1	100	7.7*	73*	142*	0.3	-8
Cc1ccc(OC(=O)COc2ccccc2)c(-n2nc3ccccc3n2)c1	114	4.8*	0	60	1	·
O=C(O)c1cc(/C=C/c2ccc(N3CCOCC3)c([N+](=O)[O-])c2)nc2ccccc12	·	·	·	·	·	7
CC(C)Oc1snc(Cl)c1C(N)=O	97	1	-1	-4	1	·
CCCC(=O)Nc1nc(-c2ccc(OC)cc2)cs1	123	1.9	-4	-9	1	·
Cc1ccccc1Nc1nnc(SCC(=O)NC2CCCc3ccccc32)s1 (centres undefined)	144*	0.73	-2	7	1	·
O=C(CN1C(=O)CCC1=O)Nc1nc(-c2nc3ccccc3s2)cs1	131*	1.2	34	52	0.7	·
Cc1ccc2c(Cl)c(C(=O)NCCc3ccccc3)sc2c1	136*	2.7	10	111	0.9	-5
O=C(NCc1ccccc1Cl)c1ccc(CSc2nc3ccncc3[nH]2)cc1	·	·	·	·	·	17
SMILES	STAT1 act	NF-kB neuron act	FLuc inhib CS	APP 5'UTR act	FLuc act counter	Pf gametocyte
CCn1c(COc2cccc(C)c2)nc2ccccc21	105	1.4	2	1	1	·
Cc1ccc(C)c(NCc2ccccc2CO)c1	110	1.1	-8	-15	1.1	4
O=C(Nc1ccc2c(c1)OCO2)c1cc2nc(C3CC3)cc(C(F)(F)F)n2n1	97	1.3	-3	2	1	·
O=C(NCc1ccco1)c1ccc2ccccc2c1	134*	1.4	18	86	0.8	·
Cc1ccccc1-c1nc2sc3c(c2c(=O)n1N)CCCC3	146*	1.5	6	150*	0.9	·
O=C(Oc1ccc(F)cc1C(=O)/C=C/c1cccs1)c1cccc([N+](=O)[O-])c1	116	4.5*	-5	-43	1	·
c1ccc(-c2noc(-c3cccnc3)n2)cc1	150*	3.4*	26	80	0.7	·
CC(C)c1ccc(NC(=O)c2cc(Br)ccc2Br)cc1	105	1.3	-6	-17	1.1	-16
CCc1ccc(NC(=O)c2cc(CC(C)C)on2)cc1	127	2.6	3	8	1	·

High-throughput results: PubChem BioAssay, several laboratories
